The target of assay [1] is T1, Hepatocyte growth factor receptor (Homo sapiens, UniProt P08581). Kind of assay: Inhibition of c-Met (unknown origin) using poly (Glu, Tyr) 4:1 as substrate at 10 uM after 60 mins by ELISA. An outline of the steps: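 ELISA on wells precoated with 20 µg/mL poly(Glu,Tyr)4:1. Purified kinase with 10 µmol/L ATP in 50 mM HEPES pH 7.4, 50 mM MgCl₂, 0.5 mM MnCl₂, 0.2 mM Na₃VO₄, 1 mM DTT; 1% DMSO vehicle. 60 min at 37°C. Phosphotyrosine detected with PY99 antibody, then HRP anti-mouse IgG and o-phenylenediamine/H₂O₂, A490. Inhibition = [1−(A490/A490 control)]×100%; IC50 from curves.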
Background: ELISA stands for enzyme-linked immunosorbent assay.

For assay [2], the target named is T1, Hepatocyte growth factor receptor. Kind of assay: Inhibition of c-Met in gefitinib-resistant human HCC827 cells assessed as inhibition of p44/42 phosphorylation at 0.5 uM after 2 hrs by Western blotting analysis. Type of assay: cell-based. An outline of the steps: (§1)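 Cells grown to exponential phase, treated with compound 2 h at 37°C, lysed in 1× SDS sample buffer, resolved on 10% SDS-PAGE and transferred to nitrocellulose for immunoblotting.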
On the technique in general: A western blot detects proteins with antibodies after separation by electrophoresis.

Assay [3] shares this target. Kind of assay: Inhibition of c-Met phosphorylation in gefitinib-resistant human HCC827 cells at 0.5 uM after 2 hrs by Western blotting analysis. Type of assay: cell-based. An outline of the steps: as §1
Assay [4] shares this target. Kind of assay: Inhibition of c-Met in gefitinib-resistant human HCC827 cells assessed as inhibition of AKT phosphorylation at 0.5 uM after 2 hrs by Western blotting analysis. It is filed as cell-based. An outline of the steps: as §1
For assay [5] the target is unchanged. Kind of assay: Inhibition of c-Met (unknown origin) using poly (Glu, Tyr) 4:1 as substrate after 60 mins by ELISA.
The next assay concerns HCT-116. Kind of assay: Antiproliferative activity against human HCT116 cells after 72 hrs. Particulars: HCT-116, 72 h.
The next assay has as its system SK-MEL-28. Kind of assay: Antiproliferative activity against human SK-MEL-28 cells after 72 hrs. The note with it: SK-MEL-28, 72 h.
The test system of a further assay is SK-OV-3. Kind of assay: Antiproliferative activity against human SKOV3 cells after 72 hrs. Particulars: SK-OV-3, 72 h.
The next assay deals with MCF7. Kind of assay: Antiproliferative activity against human MCF7 cells after 72 hrs. Particulars: MCF7, 72 h.
For a further assay, the system named is MDA-MB-231. Kind of assay: Antiproliferative activity against human MDA-MB-231 cells after 72 hrs. Particulars: MDA-MB-231, 72 h.
In a further assay the test system is NCI-H441. Kind of assay: Antiproliferative activity against human NCI-H441 cells after 72 hrs. Particulars: NCI-H441, 72 h.
The subject of a further assay is NCI-H661. Kind of assay: Antiproliferative activity against human NCI-H661 cells after 72 hrs. Particulars: NCI-H661, 72 h.
Assay [6] in a line: Antiproliferative activity against human EBC1 cells after 72 hrs. Particulars: EBC-1, 72 h.
The test system of the next assay is SNU-5. Kind of assay: Antiproliferative activity against human SNU5 cells after 72 hrs. Particulars: SNU-5, 72 h.
The test system of the next assay is MKN-45. Kind of assay: Antiproliferative activity against human MKN45 cells after 72 hrs. The note with it: MKN-45, 72 h.
In the next assay the test system is NIH3T3. Kind of assay: Antitumor activity against mouse NIH/3T3 cells expressing TPR/Met allografted in mouse assessed as tumor growth inhibition at 50 mg/kg, po qd administered for 2 weeks measured twice per week relative to vehicle-treated control. It is filed as functional. The note with it: NIH3T3, 336 h, read-out: TGI. An outline of the steps: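 Tumor fragments (1 mm³) implanted s.c. in right flank of nude mice by trocar. Randomized at 100–150 mm³ tumor volume. Dosed orally 7 days/week for 2 weeks; vehicle controls. Calipers twice weekly; TV = length×width²/2. Inhibition = 100%×{1−[(T day14−T day0)/(C day14−C day0)]}. n = 6/group, Student's t-test.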

The source made the active and inactive calls. The rule behind the calls is not given here.

T1 sequence (P08581 whole entry): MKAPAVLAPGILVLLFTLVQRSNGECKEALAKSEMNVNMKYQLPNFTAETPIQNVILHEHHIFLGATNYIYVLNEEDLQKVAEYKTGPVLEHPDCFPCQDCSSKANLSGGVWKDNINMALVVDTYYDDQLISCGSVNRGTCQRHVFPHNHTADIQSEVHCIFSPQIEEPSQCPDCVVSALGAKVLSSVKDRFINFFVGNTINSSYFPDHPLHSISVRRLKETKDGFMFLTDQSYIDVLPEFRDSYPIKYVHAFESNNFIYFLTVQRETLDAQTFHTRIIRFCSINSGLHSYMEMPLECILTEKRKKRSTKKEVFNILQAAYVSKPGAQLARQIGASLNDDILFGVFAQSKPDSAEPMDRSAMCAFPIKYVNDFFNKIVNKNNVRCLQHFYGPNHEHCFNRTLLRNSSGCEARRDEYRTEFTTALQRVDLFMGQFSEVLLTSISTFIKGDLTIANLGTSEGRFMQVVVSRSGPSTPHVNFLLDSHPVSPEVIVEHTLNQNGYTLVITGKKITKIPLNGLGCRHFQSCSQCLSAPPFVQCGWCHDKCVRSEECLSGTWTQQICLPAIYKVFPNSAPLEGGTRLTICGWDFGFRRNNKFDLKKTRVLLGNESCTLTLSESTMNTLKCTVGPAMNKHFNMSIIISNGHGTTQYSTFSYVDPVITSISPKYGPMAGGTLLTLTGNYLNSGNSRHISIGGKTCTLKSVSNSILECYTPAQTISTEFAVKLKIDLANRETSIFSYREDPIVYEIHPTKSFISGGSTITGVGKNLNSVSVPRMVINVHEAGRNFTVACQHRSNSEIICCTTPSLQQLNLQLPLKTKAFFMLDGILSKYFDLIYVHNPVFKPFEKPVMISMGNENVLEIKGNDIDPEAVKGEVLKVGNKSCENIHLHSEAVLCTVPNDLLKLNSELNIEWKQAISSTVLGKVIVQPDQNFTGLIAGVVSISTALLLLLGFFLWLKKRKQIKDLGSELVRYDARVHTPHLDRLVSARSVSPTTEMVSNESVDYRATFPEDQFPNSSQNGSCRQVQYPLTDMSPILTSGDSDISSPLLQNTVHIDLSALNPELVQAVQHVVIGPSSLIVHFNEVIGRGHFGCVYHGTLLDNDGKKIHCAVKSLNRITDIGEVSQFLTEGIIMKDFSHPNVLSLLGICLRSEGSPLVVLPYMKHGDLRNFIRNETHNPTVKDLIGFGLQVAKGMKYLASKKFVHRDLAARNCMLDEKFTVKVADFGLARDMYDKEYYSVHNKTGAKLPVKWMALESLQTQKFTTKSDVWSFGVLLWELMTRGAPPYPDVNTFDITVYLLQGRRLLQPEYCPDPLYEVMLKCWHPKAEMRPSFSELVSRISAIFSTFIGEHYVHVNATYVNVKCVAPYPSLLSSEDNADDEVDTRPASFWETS

In [1], `CC(NS(=O)(=O)c1cc(-c2cnn(C3CCNCC3)c2)cnc1N)c1c(Cl)ccc(F)c1Cl` (configuration not stated) registered an IC50 greater than 10 µM.

Consider `COc1cc2ncnc(Nc3ccc(F)c(Cl)c3)c2cc1OCCCN1CCOCC1`, for which the inhibition entry in [2] and in assay [4] was “inactive” throughout. In addition, in assay [3], the inhibition entry was “Active”.

The molecule `C[C@H](Sc1cc(-c2cnn(C3CCNCC3)c2)cnc1N)c1c(Cl)ccc(F)c1Cl` registered an IC50 in [5] of 0.171 µM.

With `C[C@@H](Oc1cc(-c2cnn(C3CCNCC3)c2)cnc1N)c1c(Cl)ccc(F)c1Cl` [CRIZOTINIB], the IC50 in the assay on HCT-116 was found to be 14.8 µM; in the assay with SK-MEL-28, 11 µM; with SK-OV-3 it was 12.8 µM; in the assay with MCF7 it was 9.58 µM; with MDA-MB-231, 10.8 µM; in the assay on NCI-H441, 17.2 µM. The IC50 in the assay with NCI-H661 turned out to be 11.5 µM; in [6], 0.023 µM; in the assay on SNU-5 it was 0.016 µM; in the assay with MKN-45 it was 0.013 µM. In addition, the inhibition in vivo at 50 mg/kg in the assay with NIH3T3 is 82.4%.

On to `CC(Sc1cc(-c2cnn(C3CCNCC3)c2)cnc1N)c1c(Cl)ccc(F)c1Cl` (racemic), for which inhibition in assay [5] was half-maximal at 0.0164 µM (IC50).

By IC50 is commonly meant the concentration that inhibits the measured activity by half.
